These results are taken from ChEMBL document CHEMBL1146857 (J Med Chem, 2006).

Calls of active or inactive are those of the source. The rule behind the calls is not given here.

Chain of Histone deacetylase 4 (P56524 whole entry): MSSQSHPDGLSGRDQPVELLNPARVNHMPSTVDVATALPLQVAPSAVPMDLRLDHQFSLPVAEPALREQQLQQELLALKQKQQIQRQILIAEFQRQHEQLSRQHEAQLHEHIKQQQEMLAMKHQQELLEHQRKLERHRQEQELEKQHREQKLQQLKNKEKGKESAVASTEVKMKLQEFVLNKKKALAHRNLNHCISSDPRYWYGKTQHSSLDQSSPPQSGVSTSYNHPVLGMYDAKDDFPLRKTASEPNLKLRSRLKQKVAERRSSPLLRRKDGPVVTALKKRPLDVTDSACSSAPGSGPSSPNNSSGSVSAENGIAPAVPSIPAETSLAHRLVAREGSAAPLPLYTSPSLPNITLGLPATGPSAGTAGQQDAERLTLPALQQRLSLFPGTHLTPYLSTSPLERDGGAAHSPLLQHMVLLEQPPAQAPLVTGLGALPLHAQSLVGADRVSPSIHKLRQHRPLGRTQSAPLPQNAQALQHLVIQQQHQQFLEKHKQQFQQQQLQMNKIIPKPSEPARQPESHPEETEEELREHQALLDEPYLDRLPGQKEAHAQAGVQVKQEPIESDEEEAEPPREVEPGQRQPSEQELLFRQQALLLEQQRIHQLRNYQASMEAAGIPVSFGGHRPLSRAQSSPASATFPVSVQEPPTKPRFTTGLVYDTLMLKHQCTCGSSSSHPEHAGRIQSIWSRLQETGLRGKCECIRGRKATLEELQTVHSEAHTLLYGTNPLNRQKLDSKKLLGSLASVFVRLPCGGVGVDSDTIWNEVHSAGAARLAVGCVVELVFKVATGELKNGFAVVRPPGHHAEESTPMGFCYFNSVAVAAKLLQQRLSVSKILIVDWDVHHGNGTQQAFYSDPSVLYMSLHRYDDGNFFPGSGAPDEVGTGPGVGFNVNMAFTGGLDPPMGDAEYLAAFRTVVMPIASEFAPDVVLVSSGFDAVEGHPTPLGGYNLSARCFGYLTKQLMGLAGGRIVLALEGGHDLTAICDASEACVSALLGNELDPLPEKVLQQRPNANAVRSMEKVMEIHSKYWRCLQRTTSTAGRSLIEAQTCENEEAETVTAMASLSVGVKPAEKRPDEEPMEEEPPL

The target in the first experiment is T1, Protein deacetylase HDAC6 (Homo sapiens, UniProt Q9UBN7).
T1 sequence (Q9UBN7 whole entry): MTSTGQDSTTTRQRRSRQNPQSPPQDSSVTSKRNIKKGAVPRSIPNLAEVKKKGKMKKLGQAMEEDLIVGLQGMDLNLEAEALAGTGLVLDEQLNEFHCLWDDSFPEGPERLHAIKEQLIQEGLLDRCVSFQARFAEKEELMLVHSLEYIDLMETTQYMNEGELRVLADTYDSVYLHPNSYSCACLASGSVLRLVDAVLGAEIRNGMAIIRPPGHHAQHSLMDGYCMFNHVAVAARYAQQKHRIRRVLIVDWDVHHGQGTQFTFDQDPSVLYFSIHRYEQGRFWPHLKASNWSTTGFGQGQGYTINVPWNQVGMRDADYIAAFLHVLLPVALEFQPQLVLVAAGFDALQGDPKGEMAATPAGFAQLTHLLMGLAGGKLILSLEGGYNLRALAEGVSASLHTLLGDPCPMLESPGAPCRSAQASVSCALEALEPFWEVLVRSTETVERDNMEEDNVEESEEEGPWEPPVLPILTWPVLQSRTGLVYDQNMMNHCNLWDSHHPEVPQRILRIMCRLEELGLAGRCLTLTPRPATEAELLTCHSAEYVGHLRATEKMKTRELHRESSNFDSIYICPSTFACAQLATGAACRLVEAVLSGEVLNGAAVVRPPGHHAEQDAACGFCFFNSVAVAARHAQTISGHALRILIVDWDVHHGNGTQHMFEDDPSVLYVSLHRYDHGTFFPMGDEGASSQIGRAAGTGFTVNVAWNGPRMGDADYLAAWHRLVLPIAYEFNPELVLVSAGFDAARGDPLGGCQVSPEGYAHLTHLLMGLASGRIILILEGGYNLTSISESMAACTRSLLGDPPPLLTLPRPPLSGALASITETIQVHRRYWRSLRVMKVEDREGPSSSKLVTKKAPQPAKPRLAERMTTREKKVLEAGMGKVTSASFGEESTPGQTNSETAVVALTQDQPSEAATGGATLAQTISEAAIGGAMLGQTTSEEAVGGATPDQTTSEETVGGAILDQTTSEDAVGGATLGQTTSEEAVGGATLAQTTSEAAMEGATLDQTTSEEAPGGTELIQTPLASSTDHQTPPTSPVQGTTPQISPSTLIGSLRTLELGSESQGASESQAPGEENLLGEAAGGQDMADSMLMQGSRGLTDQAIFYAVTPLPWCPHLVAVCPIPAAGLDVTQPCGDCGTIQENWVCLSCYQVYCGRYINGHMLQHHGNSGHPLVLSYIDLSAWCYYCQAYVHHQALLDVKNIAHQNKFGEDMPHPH
Briefly: Inhibition of HDAC6.
`CC(C)(C)OC(=O)N[C@@H](CCCCCS)C(=O)NC1CCCCCC1` showed an IC50 of 23 nM.

`CC(C)(C)OC(=O)N[C@@H](CCCCCS)C(=O)NC1CCCCC1` came in with an IC50 of 36 nM.

As to `CC(C)(C)OC(=O)N[C@@H](CCCCCS)C(=O)NC1CCCC1`, the IC50 came out at 29 nM.

The target of another experiment is Histone deacetylase 1 (Homo sapiens, UniProt Q13547). Briefly: Inhibition of HDAC1.
Chain of Histone deacetylase 1 (Q13547 whole entry): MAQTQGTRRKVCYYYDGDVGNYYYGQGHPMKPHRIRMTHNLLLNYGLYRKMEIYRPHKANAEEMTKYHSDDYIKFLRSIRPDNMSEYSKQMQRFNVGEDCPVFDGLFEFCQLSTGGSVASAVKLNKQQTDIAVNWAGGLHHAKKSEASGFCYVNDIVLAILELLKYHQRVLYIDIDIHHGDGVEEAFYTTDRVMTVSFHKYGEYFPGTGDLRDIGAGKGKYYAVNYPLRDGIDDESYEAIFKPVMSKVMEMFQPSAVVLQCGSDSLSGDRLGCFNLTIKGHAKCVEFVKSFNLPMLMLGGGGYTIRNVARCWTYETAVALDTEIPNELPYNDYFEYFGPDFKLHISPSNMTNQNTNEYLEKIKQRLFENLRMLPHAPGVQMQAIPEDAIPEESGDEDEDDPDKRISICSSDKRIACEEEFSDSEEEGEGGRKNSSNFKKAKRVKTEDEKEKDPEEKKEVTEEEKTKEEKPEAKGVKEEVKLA
`CC(C)(C)OC(=O)N[C@@H](CCCCCS)C(=O)NC1CCCCCC1` yielded an IC50 of 900 nM.

The molecule `CC(C)(C)OC(=O)N[C@@H](CCCCCS)C(=O)NC1CCCCC1` came in with an IC50 of 1270 nM.

For `CC(C)(C)OC(=O)N[C@@H](CCCCCS)C(=O)NC1CCCC1`, the IC50 was 1210 nM.

The next experiment has as its target Histone deacetylase 4 (Homo sapiens, UniProt P56524). Briefly: Inhibition of HDAC4.
Regarding `CC(C)(C)OC(=O)N[C@@H](CCCCCS)C(=O)NC1CCCCCC1`, the midpoint of inhibition, the IC50, lay at 840 nM.

Regarding `CC(C)(C)OC(=O)N[C@@H](CCCCCS)C(=O)NC1CCCCC1`, it took 1140 nM to reach half-maximal inhibition (IC50).

On to `CC(C)(C)OC(=O)N[C@@H](CCCCCS)C(=O)NC1CCCC1`, for which the IC50 was found to be 1030 nM.

The next experiment is filed under the species Homo sapiens. Briefly: Selectivity for HDAC6 over HDAC4.
With `CC(C)(C)OC(=O)N[C@@H](CCCCCS)C(=O)NC1CCCCCC1`, the Selectivity ratio came out at 37.

On to `CC(C)(C)OC(=O)N[C@@H](CCCCCS)C(=O)NC1CCCCC1`, for which the Selectivity ratio stood at 32.

As for `CC(C)(C)OC(=O)N[C@@H](CCCCCS)C(=O)NC1CCCC1`, the Selectivity ratio came to 36.

The species entered for another experiment is Homo sapiens. Briefly: Selectivity for HDAC6 over HDAC1.
Regarding `CC(C)(C)OC(=O)N[C@@H](CCCCCS)C(=O)NC1CCCCCC1`, the Selectivity ratio is 39.

Regarding `CC(C)(C)OC(=O)N[C@@H](CCCCCS)C(=O)NC1CCCCC1`, the Selectivity ratio worked out at 35.

Regarding `CC(C)(C)OC(=O)N[C@@H](CCCCCS)C(=O)NC1CCCC1`, the Selectivity ratio is 42.

Another experiment relates to HCT-116. Briefly: Increase in acetylated histone H4 accumulation in human HCT116 cells after 8 hrs. It counts as functional, cell-based. The gist of the method:
(§1)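 HCT116 cells were treated for 8 h in McCoy5A medium with 0.1% DMSO over a range of concentrations. Acetylated α-tubulin and histone H4 were detected by Western blot and quantified, and EC50 values were estimated from the concentration curves.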
`CC(C)C(=O)SCCCCCCC(=O)Nc1nc(-c2ccccc2)cs1`: the outcome was Active.

For `CC(C)C(=O)SCCCCCCC(=O)Nc1cccc(-c2ccccc2)c1`, the result was Active.

The next experiment concerns HCT-116. Briefly: Increase in acetylated alpha-tubulin accumulation in human HCT116 cells after 8 hrs. It counts as functional, cell-based. The gist of the method:
as §1
Consider `CC(C)C(=O)SCCCCCCC(=O)Nc1nc(-c2ccccc2)cs1`, for which the outcome was Active.

Consider `CC(C)C(=O)SCCCCC[C@H](NC(=O)OC(C)(C)C)C(=O)NC1CCCCCC1`, for which the Activity result was “Dose-dependent effect”.

In the case of `CC(C)C(=O)SCCCCC[C@H](NC(=O)OC(C)(C)C)C(=O)NC1CCCC1`, the Activity result was “Dose-dependent effect”.

Take `CC(C)C(=O)SCCCCC[C@H](NC(=O)OC(C)(C)C)C(=O)NC(C)(C)C`: the Activity entry is “Dose-dependent effect”.

As for `CC(C)C(=O)SCCCCC[C@H](NC(=O)OC(C)(C)C)C(=O)NC1CCCCC1`, the Activity result is “Dose-dependent effect”.

As a reminder, the IC50 is the concentration that inhibits the measured activity by half. Higher therefore signals a need for much substance.
